Reference: ChEMBL document CHEMBL1152541, “Staurosporine tethered peptide ligands that target cAMP-dependent protein kinase (PKA): optimization and selectivity profiling” (Bioorg Med Chem, 2009)
Each block holds one compound with its values, some of them ahead of it. *1 amine or outer side, *2 acyl side, *3 side chain or, on linkers, in order; H or OH if unused. Where a SMILES comes first, the peptide text is derived from it. Bridges are numbered along the chain shown (N, C = ends). [ ]: non-standard residue; d: D form. The star is where a group is joined. Staurosporine = CO[C@@H]1[C@H](N(C)*)C[C@H]2O[C@]1(C)n1c3ccccc3c3c4c(c5c6ccccc6n2c5c31)C(=O)NC4; Suc = O=C(CCC(=O)[*:2])[*:1]; Dap = NC[C@H](N)C(=O)O; βAla = NCCC(=O)O

Columns and labels:
[1] = target: Phosphatidylinositol 4-phosphate 3-kinase C2 domain-containing subunit beta (Homo sapiens) (UniProt O00750); test: Binding affinity to human PIK3C2beta at 500 nM by cell-based competition binding assay relative to control in presence of DTT
Phosphatidylinositol 4-phosphate 3-kinase C2 domain-containing subunit beta (Homo sapiens), sequence (O00750 whole entry, the tested form may be a part): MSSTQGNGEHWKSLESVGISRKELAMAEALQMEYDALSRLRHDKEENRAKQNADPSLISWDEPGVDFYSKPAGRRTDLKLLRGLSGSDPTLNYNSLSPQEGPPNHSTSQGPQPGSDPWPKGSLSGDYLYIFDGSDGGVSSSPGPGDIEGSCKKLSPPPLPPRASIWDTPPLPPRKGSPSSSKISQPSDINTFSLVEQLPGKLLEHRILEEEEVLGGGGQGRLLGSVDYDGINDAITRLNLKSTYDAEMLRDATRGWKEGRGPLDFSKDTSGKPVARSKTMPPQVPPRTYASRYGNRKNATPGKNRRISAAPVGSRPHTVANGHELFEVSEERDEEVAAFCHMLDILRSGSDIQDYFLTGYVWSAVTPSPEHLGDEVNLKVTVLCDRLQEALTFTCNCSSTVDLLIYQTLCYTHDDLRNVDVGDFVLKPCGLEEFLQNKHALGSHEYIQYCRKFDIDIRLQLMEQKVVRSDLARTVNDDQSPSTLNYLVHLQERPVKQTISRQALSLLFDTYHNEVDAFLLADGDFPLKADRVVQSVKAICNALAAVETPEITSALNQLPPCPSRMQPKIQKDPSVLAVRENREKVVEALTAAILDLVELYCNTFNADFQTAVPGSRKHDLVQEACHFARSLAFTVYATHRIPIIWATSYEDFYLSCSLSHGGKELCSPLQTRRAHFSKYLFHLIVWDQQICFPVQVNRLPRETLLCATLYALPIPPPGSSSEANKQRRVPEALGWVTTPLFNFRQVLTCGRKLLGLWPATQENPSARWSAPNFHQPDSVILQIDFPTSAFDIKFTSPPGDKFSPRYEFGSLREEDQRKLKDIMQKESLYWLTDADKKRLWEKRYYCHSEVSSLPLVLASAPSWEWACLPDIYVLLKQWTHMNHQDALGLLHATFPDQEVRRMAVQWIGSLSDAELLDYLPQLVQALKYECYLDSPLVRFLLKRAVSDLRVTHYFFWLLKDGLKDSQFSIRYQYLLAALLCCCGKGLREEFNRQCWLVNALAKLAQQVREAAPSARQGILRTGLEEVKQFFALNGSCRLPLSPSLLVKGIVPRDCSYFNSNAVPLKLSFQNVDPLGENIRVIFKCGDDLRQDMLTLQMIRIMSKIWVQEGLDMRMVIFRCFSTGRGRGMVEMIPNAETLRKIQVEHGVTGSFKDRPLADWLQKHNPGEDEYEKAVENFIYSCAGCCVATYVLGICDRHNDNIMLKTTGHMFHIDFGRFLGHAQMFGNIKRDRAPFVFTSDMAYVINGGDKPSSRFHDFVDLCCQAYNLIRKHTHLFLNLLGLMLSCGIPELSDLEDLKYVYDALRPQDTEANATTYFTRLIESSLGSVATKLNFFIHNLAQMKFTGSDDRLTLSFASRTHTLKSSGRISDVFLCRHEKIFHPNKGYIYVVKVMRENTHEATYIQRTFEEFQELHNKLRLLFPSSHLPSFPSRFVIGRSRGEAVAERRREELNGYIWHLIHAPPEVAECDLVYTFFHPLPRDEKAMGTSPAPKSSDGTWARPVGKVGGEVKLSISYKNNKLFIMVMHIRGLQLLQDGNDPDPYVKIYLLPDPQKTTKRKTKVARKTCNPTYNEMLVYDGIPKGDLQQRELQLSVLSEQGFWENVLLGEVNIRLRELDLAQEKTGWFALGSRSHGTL

[2] = test system: Tyrosine-protein kinase ABL1 (Homo sapiens), P00519 [T315I]; test: Binding affinity to human ABL1 T315I mutant at 500 nM by cell-based competition binding assay relative to control in presence of DTT
Method in brief: (§1)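 Kinase binding profiling ran on a commercial (Ambit) competitive binding screen against a panel of 90 kinases. The screen used reducing conditions with 7.5 mM DTT. To withstand the DTT, the bivalent ligand was tested as its amide isostere, with the disulfide replaced. A staurosporine derivative carrying a 3 β-alanine linker was run as the reference compound.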

[3] = target: ALK tyrosine kinase receptor (Homo sapiens) (UniProt Q9UM73); test: Binding affinity to human ALK at 500 nM by cell-based competition binding assay relative to control in presence of DTT; method in brief: as §1
ALK tyrosine kinase receptor (Homo sapiens), sequence (Q9UM73 19-1620 limits assumed): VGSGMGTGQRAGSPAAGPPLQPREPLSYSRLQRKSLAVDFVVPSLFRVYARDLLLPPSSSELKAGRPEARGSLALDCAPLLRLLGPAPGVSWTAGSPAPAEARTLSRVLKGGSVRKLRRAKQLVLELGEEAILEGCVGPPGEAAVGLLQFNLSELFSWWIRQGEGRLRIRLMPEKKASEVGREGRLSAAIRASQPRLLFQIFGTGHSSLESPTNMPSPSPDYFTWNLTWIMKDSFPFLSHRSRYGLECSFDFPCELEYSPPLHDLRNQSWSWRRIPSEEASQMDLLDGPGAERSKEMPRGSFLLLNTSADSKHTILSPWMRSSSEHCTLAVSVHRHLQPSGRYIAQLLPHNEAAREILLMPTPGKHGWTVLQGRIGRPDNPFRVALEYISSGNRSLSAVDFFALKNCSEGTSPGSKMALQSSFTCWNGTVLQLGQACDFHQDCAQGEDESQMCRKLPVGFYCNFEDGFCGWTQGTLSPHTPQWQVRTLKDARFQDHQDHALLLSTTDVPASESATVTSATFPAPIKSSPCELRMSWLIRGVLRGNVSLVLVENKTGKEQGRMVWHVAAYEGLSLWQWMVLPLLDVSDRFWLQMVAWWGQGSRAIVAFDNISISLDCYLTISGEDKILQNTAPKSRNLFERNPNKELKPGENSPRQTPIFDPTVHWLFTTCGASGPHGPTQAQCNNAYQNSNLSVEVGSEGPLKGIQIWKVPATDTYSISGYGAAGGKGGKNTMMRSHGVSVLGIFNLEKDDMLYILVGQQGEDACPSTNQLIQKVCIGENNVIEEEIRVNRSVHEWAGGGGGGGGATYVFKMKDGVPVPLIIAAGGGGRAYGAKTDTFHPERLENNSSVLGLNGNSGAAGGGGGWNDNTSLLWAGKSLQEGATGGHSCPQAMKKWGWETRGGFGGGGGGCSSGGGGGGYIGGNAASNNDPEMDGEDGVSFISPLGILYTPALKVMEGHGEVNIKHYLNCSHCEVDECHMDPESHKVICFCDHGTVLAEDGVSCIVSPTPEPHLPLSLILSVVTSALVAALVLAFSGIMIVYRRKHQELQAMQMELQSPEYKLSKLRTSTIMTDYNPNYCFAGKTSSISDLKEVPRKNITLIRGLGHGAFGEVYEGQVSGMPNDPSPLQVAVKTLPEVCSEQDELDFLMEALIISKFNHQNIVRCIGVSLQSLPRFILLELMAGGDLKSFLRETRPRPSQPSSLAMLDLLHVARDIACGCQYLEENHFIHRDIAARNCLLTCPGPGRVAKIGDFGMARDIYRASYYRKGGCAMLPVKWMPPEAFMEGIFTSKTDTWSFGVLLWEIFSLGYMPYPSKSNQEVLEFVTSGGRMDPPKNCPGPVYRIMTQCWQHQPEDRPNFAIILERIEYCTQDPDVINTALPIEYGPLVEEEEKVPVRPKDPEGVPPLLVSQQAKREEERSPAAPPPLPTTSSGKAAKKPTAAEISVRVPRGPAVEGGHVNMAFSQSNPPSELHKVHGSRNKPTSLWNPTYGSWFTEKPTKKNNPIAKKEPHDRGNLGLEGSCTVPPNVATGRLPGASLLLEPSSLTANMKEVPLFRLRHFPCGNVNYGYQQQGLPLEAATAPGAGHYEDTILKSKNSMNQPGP

[4] = target: Fibroblast growth factor receptor 2 (Homo sapiens) (UniProt P21802); test: Binding affinity to human FGFR2 at 500 nM by cell-based competition binding assay relative to control in presence of DTT
Method in brief: (§2)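 Commercial (Ambit) competitive kinase-binding panel of 90 kinases measured the binding profile. Run under reducing conditions of 7.5 mM DTT. Binding is expressed relative to control.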

[5] = Ratio of compound IC50 to bivalent ligand 1 IC50 for PKA
[6] = target: MAP kinase-interacting serine/threonine-protein kinase 1 (Homo sapiens) (UniProt Q9BUB5); test: Binding affinity to human MKNK1 at 200 nM by cell-based competition binding assay relative to control in presence of DTT
MAP kinase-interacting serine/threonine-protein kinase 1 (Homo sapiens), sequence (Q9BUB5 whole entry, looked up): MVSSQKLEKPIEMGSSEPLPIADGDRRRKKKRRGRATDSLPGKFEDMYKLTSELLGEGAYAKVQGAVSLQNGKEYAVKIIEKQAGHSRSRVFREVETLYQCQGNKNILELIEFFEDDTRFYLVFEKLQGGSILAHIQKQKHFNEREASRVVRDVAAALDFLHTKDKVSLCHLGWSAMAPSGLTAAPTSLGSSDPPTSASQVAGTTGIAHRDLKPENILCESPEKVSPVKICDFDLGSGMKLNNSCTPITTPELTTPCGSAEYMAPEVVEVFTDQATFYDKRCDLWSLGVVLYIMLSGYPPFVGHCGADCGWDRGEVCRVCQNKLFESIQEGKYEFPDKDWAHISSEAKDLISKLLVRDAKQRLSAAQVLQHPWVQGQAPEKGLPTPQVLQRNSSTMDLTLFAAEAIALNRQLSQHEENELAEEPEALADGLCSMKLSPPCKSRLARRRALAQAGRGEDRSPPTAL

[7] = target: RAF proto-oncogene serine/threonine-protein kinase (Homo sapiens) (UniProt P04049); test: Binding affinity to human RAF1 at 200 nM by cell-based competition binding assay relative to control in presence of DTT
RAF proto-oncogene serine/threonine-protein kinase (Homo sapiens), sequence (P04049 whole entry): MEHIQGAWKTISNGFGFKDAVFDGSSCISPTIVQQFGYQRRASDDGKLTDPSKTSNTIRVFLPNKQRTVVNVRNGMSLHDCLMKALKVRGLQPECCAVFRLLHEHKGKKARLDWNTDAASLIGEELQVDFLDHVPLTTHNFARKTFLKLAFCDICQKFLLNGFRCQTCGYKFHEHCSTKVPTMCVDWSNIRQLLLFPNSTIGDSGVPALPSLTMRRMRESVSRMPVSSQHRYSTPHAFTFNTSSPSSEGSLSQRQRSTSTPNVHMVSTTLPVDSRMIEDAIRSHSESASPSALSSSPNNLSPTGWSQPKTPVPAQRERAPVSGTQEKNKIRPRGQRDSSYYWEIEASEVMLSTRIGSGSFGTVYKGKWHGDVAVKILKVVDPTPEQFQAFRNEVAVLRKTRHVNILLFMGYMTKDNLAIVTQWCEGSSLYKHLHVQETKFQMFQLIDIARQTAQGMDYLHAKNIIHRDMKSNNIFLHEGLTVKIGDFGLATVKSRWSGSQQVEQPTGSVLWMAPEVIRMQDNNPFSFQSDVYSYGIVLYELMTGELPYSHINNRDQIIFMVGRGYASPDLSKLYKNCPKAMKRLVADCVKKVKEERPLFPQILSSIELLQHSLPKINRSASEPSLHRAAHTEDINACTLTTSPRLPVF

[8] = target: T1, NUAK family SNF1-like kinase 2 (Homo sapiens) (UniProt Q9H093); test: Binding affinity to human SNARK at 200 nM by cell-based competition binding assay relative to control in presence of DTT
T1 sequence (whole entry): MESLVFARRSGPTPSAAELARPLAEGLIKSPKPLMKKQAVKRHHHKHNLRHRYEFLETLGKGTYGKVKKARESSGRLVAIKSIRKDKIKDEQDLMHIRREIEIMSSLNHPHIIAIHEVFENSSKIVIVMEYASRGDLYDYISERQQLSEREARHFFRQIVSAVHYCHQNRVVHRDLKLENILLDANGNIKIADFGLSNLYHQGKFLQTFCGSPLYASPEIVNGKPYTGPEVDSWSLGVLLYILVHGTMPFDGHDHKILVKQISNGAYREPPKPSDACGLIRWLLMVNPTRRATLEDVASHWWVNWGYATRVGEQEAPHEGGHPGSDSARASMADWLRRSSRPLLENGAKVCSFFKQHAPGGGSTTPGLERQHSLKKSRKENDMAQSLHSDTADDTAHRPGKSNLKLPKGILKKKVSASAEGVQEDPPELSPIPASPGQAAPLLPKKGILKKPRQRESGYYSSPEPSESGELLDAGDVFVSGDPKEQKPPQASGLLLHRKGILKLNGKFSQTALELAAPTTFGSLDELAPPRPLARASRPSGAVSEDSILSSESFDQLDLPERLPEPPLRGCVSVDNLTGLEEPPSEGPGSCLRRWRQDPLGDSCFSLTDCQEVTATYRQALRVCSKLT

[9] = target: High affinity nerve growth factor receptor (Homo sapiens) (UniProt P04629); test: Binding affinity to human TRKA at 200 nM by cell-based competition binding assay relative to control in presence of DTT
[10] = target: cAMP-dependent protein kinase catalytic subunit alpha (Homo sapiens) (UniProt P17612); test: Binding affinity to human PKACalpha at 200 nM by cell-based competition binding assay relative to control in presence of DTT
[11] = target: Aurora kinase B (Homo sapiens) (UniProt Q96GD4); test: Binding affinity to human aurora kinase B at 50 nM by cell-based competition binding assay relative to control in presence of DTT
Aurora kinase B (Homo sapiens), sequence (Q96GD4 whole entry): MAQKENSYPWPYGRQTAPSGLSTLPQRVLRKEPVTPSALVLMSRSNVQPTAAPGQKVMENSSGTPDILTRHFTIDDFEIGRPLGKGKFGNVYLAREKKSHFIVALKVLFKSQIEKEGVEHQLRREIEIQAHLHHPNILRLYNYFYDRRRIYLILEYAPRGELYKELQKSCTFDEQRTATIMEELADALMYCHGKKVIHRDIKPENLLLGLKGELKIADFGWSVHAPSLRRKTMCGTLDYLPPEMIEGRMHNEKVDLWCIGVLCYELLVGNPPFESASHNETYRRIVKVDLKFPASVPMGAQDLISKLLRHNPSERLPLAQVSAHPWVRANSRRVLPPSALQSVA

[12] = target: Cyclin-dependent kinase 9 (Homo sapiens) (UniProt P50750); test: Binding affinity to human CDK9 at 50 nM by cell-based competition binding assay relative to control in presence of DTT; method in brief: as §2
[13] = test system: Mast/stem cell growth factor receptor Kit (Homo sapiens), P10721 [D816V]; test: Binding affinity to human KIT D816V mutant at 50 nM by cell-based competition binding assay relative to control in presence of DTT
Method in brief: (§3)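 Competition binding screen (Ambit) across a panel of 90 kinases, scoring test ligand displacement of each kinase's binding relative to control. The screen ran under reducing conditions with 7.5 mM DTT.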

[14] = target: T2, Serine/threonine-protein kinase STK11 (Homo sapiens) (UniProt Q15831); test: Binding affinity to human LKB1 at 50 nM by cell-based competition binding assay relative to control in presence of DTT; method in brief: as §3
T2 sequence (whole entry): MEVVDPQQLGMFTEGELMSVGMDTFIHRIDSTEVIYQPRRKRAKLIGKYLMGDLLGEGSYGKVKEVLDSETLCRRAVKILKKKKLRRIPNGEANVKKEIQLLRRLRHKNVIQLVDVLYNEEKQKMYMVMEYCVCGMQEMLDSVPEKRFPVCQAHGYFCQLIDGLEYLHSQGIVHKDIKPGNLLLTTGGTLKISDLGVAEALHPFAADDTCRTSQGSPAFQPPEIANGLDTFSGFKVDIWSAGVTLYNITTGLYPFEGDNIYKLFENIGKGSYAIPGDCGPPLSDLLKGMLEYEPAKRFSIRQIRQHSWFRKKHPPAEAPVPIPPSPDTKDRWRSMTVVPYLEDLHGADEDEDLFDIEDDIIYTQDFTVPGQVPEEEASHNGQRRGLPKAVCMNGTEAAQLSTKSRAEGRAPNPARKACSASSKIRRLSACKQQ

[15] = target: Dual specificity mitogen-activated protein kinase kinase 2 (Homo sapiens) (UniProt P36507); test: Binding affinity to human MEK2 at 50 nM by cell-based competition binding assay relative to control in presence of DTT
Dual specificity mitogen-activated protein kinase kinase 2 (Homo sapiens), sequence (P36507 whole entry): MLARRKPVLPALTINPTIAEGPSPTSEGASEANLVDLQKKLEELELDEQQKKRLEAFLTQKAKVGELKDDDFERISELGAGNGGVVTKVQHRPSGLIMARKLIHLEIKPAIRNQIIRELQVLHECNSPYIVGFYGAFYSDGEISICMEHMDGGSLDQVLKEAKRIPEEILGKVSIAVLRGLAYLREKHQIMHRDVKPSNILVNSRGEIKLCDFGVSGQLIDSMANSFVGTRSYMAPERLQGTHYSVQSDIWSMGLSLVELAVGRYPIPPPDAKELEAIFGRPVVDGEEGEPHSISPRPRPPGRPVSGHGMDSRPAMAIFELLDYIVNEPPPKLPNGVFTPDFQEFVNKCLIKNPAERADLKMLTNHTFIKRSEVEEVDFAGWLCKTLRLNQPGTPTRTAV

[16] = target: Serine/threonine-protein kinase PAK 2 (Homo sapiens) (UniProt Q13177); test: Binding affinity to human PAK2 at 50 nM by cell-based competition binding assay relative to control in presence of DTT
[17] = target: Phosphatidylinositol 4-phosphate 3-kinase C2 domain-containing subunit beta (Homo sapiens) (UniProt O00750); test: Binding affinity to human PIK3C2beta at 50 nM by cell-based competition binding assay relative to control in presence of DTT
[18] = target: Mitogen-activated protein kinase 8 (Homo sapiens) (UniProt P45983); test: Binding affinity to human JNK1 at 50 nM by cell-based competition binding assay relative to control in presence of DTT; method in brief: as §3
[19] = target: Tyrosine-protein kinase ABL1 (Homo sapiens) (UniProt P00519); test: Binding affinity to human ABL1 at 50 nM by cell-based competition binding assay relative to control in presence of DTT; method in brief: as §1

Activity [1]: 98%
Activity [2]: 35%
Activity [3]: 5.2%
Activity [4]: 27%
Ratio IC50 [5]: > 60
Structure (SMILES): CO[C@@H]1[C@H](N(C)C(=O)CCC(=O)NCCC(=O)NCCC(=O)NCCC(N)=O)C[C@H]2O[C@]1(C)n1c3ccccc3c3c4c(c5c6ccccc6n2c5c31)C(=O)NC4

Activity [6]: 96%
Activity [7]: 89%
Activity [8]: 0.45%
Activity [9]: 57%
Activity [10]: 19%
Structure (SMILES): CO[C@@H]1[C@H](N(C)C(=O)CCC(=O)NCCC(=O)NCCC(=O)NCCC(=O)NCCC(=O)NCCC(=O)NCCC(=O)NCCC(=O)N[C@H]2CSSC[C@@H](C(=O)NCC(N)=O)NC(=O)CNC(=O)[C@H](Cc3ccccc3)NC(=O)[C@H](C(C)C)NC(=O)[C@H](CCCNC(=N)N)NC(=O)[C@H](Cc3ccccc3)NC(=O)[C@H](C(C)C)NC2=O)C[C@H]2O[C@]1(C)n1c3ccccc3c3c4c(c5c6ccccc6n2c5c31)C(=O)NC4 ({Staurosporine-Suc-βAla-βAla-βAla-βAla-βAla-βAla-βAla}-CVFRVFGCG-NH2; disulfide 1-8)

Activity [11]: 33%
Activity [12]: 99%
Activity [13]: 6.5%
Activity [14]: 100%
Activity [15]: 87%
Activity [16]: 72%
Activity [17]: 100%
Activity [18]: 100%
Activity [19]: 94%
Structure (SMILES): CO[C@@H]1[C@H](N(C)C(=O)CCC(=O)NCCC(=O)NCCC(=O)NCCC(=O)NCCC(=O)NCCC(=O)NCCC(=O)NCCC(=O)N[C@H]2CNC(=O)C[C@@H](C(N)=O)NC(=O)CNC(=O)[C@H](Cc3ccccc3)NC(=O)[C@H](C(C)C)NC(=O)[C@H](CCCNC(=N)N)NC(=O)[C@H](Cc3ccccc3)NC(=O)[C@H](C(C)C)NC2=O)C[C@H]2O[C@]1(C)n1c3ccccc3c3c4c(c5c6ccccc6n2c5c31)C(=O)NC4 ({Staurosporine-Suc-βAla-βAla-βAla-βAla-βAla-βAla-βAla}-[Dap]VFRVFGD-NH2; lactam 1-8)
